Reference: ChEMBL document CHEMBL1121891, “Structure--activity relationship in cinnamamides. 3. Synthesis and anticonvulsant activity evaluation of some derivatives of (E)- and (Z)-m-(trifluoromethyl)cinnamamide” (J Med Chem, 1981)
Active and inactive are the calls of the source. The calls are words filed in the database; no cut-off is given here.

Assays:
Mus musculus [1] = assay: Compound was evaluated for anticonvulsant activity in mouse after peroral administration.; format: functional; settings: po
Outline: (§1)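 Male albino mice (Icem-CET, SPF Caw), 17–22 g, fasted 9 h; compounds suspended in 0.5% methocel and given by gavage at 0.2 mL/10 g. Antagonism of pentylenetetrazole seizures was scored in groups of 20 per dose, at four or five doses per compound. ED50 was derived by probit analysis with p = 0.05 fiducial limits. Inactives were tested at a single screening dose.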

Mus musculus [2] = assay: Compound was evaluated for positional passivity after peroral administration; format: functional
Outline: (§2)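 Irwin observational test in fasted male albino mice given oral suspensions in 0.5% methocel by gavage. Doses were 25, 50, 100, 200, 400 and 800 mg/kg, with signs checked up to 6 h. The value is the dose giving 50% of maximal effect, interpolated graphically from the log dose/peak effect curve.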

[3] = Lethal dose after peroral administration; format: toxicity, organism-based; settings: mouse, in vivo, po
Mus musculus [4] = assay: Locomotor activity reduction after peroral administration; format: functional; outline: as §2
Mus musculus [5] = assay: Compound was evaluated for loss of righting reflex after peroral administration; format: functional; outline: as §2
Mus musculus [6] = assay: Compound was evaluated for anticonvulsant activity in mouse after peroral administration; inactive at screening dose 100 mg/kg; format: functional, organism-based; set-up: dose 100 mg/kg; outline: as §1
Mus musculus [7] = assay: Compound was evaluated for positional passivity after peroral administration; E denotes absent from 25-800 mg/Kg; format: functional, organism-based; outline: as §2
Mus musculus [8] = assay: Compound was evaluated for minimum effective dose of clonic-type convulsions after peroral administration; format: functional; settings: po, read-out: MED
Outline: (§3)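 Fasted male albino mice received oral suspensions in 0.5% methocel by gavage at 25–800 mg/kg during Irwin-type behavioral observation, followed up to 6 h. The value is the minimum effective dose producing clonic-type convulsions.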

Mus musculus [9] = assay: Compound was evaluated for tremors after peroral administration; format: functional; outline: as §2
Mus musculus [10] = assay: Compound was evaluated for positional passivity after peroral administration; H denotes absent from 25-800 mg/Kg; format: functional, organism-based; outline: as §2
Mus musculus [11] = assay: Compound was evaluated for minimum effective dose of clonic-type convulsions after peroral administration; E denotes absent from 25-800 mg/Kg; format: functional, organism-based; outline: as §3
Mus musculus [12] = assay: Compound was evaluated for tremors after peroral administration; E denotes absent from 25-800 mg/Kg; format: functional, organism-based; outline: as §2
Mus musculus [13] = assay: Compound was evaluated for anticonvulsant activity in mouse after peroral administration; IA is inactive at screening dose; format: functional, organism-based; outline: as §1
Mus musculus [14] = assay: Compound was evaluated for anticonvulsant activity in mouse after peroral administration; IA is Inactive at the screening dose; format: functional, organism-based; outline: as §1
Mus musculus [15] = assay: Compound was evaluated for anticonvulsant activity in mouse after peroral administration; Not checked; format: functional, organism-based

SMILES | ED50 (Mus musculus [1]) [mg/kg] | Passivity (Mus musculus [2]) [mg/kg] | LD50 [3] [mg/kg] | Locomotor activity (Mus musculus [4]) [mg/kg] | Reflex (Mus musculus [5]) [mg/kg] | further results
NC(=O)/C=C/c1cccc(C(F)(F)F)c1 | 23.2 | 200 | 600 | 70 | 70 | –
C/C(C(=O)NC1CC1)=C(\C)c1ccccc1 | – | – | 600 | 400 | – | ED50 (Mus musculus [6]): inactive; Passivity (Mus musculus [7]): Absent; minimal effective dose (Mus musculus [8]): 400 mg/kg; Reflex (Mus musculus [9]): 300 mg/kg
O=C1NC(=O)C(c2ccccc2)(c2ccccc2)N1 [PHENYTOIN] | 9.11 | – | – | 150 | 250 | Passivity (Mus musculus [10]): inactive
C/C(C(=O)NC1CC1)=C(\C)c1ccc(Cl)cc1 | 36.3 | – | – | 170 | – | Passivity (Mus musculus [7]): Absent; MED (Mus musculus [11]): Absent; Reflex (Mus musculus [9]): 600 mg/kg
C/C(C(N)=O)=C(\C)c1cccc(C(F)(F)F)c1 | 32.2 | 250 | 600 | 180 | – | MED (Mus musculus [11]): Absent; Tremors (Mus musculus [12]): Absent
C/C(C(N)=O)=C(\C)c1ccccc1 | – | 800 | > 800 | 400 | – | ED50 (Mus musculus [13]): inactive; MED (Mus musculus [11]): Absent; Tremors (Mus musculus [12]): Absent
C=CCNC(=O)/C(C)=C/c1ccccc1 | 53.8 | 280 | 600 | 200 | 150 | –
C/C(=C\c1cccc(C(F)(F)F)c1)C(N)=O | 22.4 | 250 | 800 | 50 | 150 | –
C=CCNC(=O)/C(C)=C(\C)c1ccccc1 | 67 | 300 | – | 130 | 250 | –
C=CCNC(=O)/C=C(\C)c1ccccc1 | 65.8 | 250 | 450 | 150 | 150 | –
C/C(C(=O)NC1CC1)=C(\C)c1ccc(Br)cc1 | 52.4 | 450 | 600 | 300 | – | MED (Mus musculus [11]): Absent; Tremors (Mus musculus [12]): Absent
C/C(C(N)=O)=C(/C)c1cccc(C(F)(F)F)c1 | – | 85 | 200 | 100 | 25 | ED50 (Mus musculus [14]): inactive
CCC1(c2ccccc2)C(=O)N=C([O-])NC1=O.[Na+] (stereo unspecified) [PHENOBARBITAL SODIUM] | 6.1 | 180 | – | 180 | 110 | –
C=CCNC(=O)/C=C/c1ccccc1 | 52.4 | 280 | 300 | 150 | 150 | –
O=C(/C=C/c1cccc(C(F)(F)F)c1)NC1CC1 | 9.6 | 400 | 700 | 100 | 100 | –
C/C(C(N)=O)=C(/C)c1ccc(Cl)cc1 | 20.9 | 300 | 550 | 200 | 150 | –
C/C(=C\c1cccc(C(F)(F)F)c1)C(=O)NC1CC1 | 24.1 | 400 | 700 | 120 | 150 | –
C#CCNC(=O)/C(C)=C(\C)c1ccc(Cl)cc1 | 10.6 | 400 | – | 60 | 200 | –
C=CCNC(=O)/C(C)=C(\C)c1ccc(Cl)cc1 | 18.6 | 90 | 300 | 70 | 70 | –
C/C(C(=O)NC1CC1)=C(/C)c1ccccc1 | 55.9 | 250 | 500 | 100 | 150 | –
C#CCNC(=O)/C(C)=C(\C)c1cccc(C(F)(F)F)c1 | 25.1 | 180 | 170 | 80 | 110 | –
C=CCNC(=O)/C(C)=C(\C)c1cccc(C(F)(F)F)c1 | – | 350 | 400 | 150 | 140 | ED50 (Mus musculus [15]): Not checked
C/C(C(=O)NC1CC1)=C(/C)c1cccc(C(F)(F)F)c1 | 17.4 | 180 | 140 | 80 | 100 | –
C/C(C(=O)NC1CC1)=C(\C)c1cccc(C(F)(F)F)c1 | 65.5 | – | > 800 | 800 | – | Passivity (Mus musculus [7]): Absent; MED (Mus musculus [11]): Absent; Tremors (Mus musculus [12]): Absent
C/C(C(=O)NC1CC1)=C(/C)c1ccc(Cl)cc1 | 11.4 | >800 | 300 | 350 | 150 | –
